Exocytosis inh = lytic granule exocytosis inhibition | AID 651702 | actives 0.66% (n = 360,000) | TALL-104 LAMP-1 surface exposure, flow cytometry; cells stimulated with thapsigargin and PMA | inhibition, % at 10 µM;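 active means inhibition above about 55%, limit read from the data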
T cell HTS = T cell immune modulation candidate. 2C CD8+ T cell-vesicle binding, flow cytometry; stronger effect = lower value. response (vesicle binding), % at 7 µM. actives 0.068% (n = 330,000). AID 2052;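 active means response, share of CD8 T cells binding vesicles, and their 90th percentile fluorescence all below set limits, cut at about 80% in these data, passing the limit was not always enough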;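 further: values below 100% mean blocked vesicle binding to the CD8+ T cells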
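Benchmarks: naked versus QL9-loaded vesicles / Assay system: purified 2C TCR transgenic mouse naive CD8+ T cells / Technique: high-throughput flow cytometry with anti-B7-1 and anti-CD8 staining / Timing: Cell–vesicle co-incubation 1.5 h at 37 °C, staining 20 min on ice / Read-out: percent CD8+ FL2 mean versus row control / Probe or stimulus: QL9-loaded Drosophila micro-vesicles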
B2AR ag = agonists of human beta-2 adrenergic receptor inducing internalization | actives 0.43% (n = 340,000) | P07550 | response, % (concentration not given with the values) | Am2.2-beta2AR cells, FAP receptor internalization, flow cytometry;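 active means response above a set limit, near 3 SD of response in nonfluorescent compounds, cut at about 42% in these data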
Target sequence (P07550 whole entry, looked up): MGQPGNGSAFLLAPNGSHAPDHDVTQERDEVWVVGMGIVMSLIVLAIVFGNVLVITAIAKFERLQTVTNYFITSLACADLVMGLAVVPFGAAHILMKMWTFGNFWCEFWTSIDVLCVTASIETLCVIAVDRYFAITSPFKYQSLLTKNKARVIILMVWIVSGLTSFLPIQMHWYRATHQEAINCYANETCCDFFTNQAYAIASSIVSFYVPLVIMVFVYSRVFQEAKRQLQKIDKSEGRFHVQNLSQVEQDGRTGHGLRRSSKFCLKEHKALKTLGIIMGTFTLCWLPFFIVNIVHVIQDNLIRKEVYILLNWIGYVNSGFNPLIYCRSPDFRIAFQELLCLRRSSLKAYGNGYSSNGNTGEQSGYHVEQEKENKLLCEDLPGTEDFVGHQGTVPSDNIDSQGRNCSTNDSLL
V-ATPase pH = yeast V-ATPase proton transport regulation by pHLuorin; S. cerevisiae, pHLuorin cytosolic pH fluorescence; response, % at 10 µM; actives 0.37% (n = 350,000); in the data active means response mostly above about 7.3%, no sharp cut-off; inactive means mostly below about 5.4%; further: actives read high
MPTP inh = blocks calcium-induced mitochondrial swelling. isolated mouse mitochondria, Ca2+ swelling absorbance, 30 min. inhibition, % at 10 µM. actives 1.4% (n = 360,000);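 active means inhibition of 50% or more, scaled per plate between neutral and stimulator controls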;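 further: 0% = DMSO wells given calcium and 100% = 1 mM EGTA wells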
rCAG RNA binder = binds r(CAG) RNA repeats | inhibition, % at 3 µM | r(CAG) RNA repeat, TO-PRO-1 dye displacement fluorescence | AID 651821 | actives 1.3% (n = 370,000);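 active means inhibition above the plate cutoff, the mean of all test compounds on that plate plus 3 SD, cut at about 35% in these data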;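 further: 0% = DMSO alone and 100% = 100 µM mitoxantrone as full dye displacement; higher means more dye released from RNA so lower well fluorescence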
MPTP counter = membrane potential counter-screen of mitochondrial pore inhibitors; actives 78% (n = 5,000); inhibition, % at 10 µM; shares compounds with MPTP inh; isolated mitochondria, Rhodamine 123 fluorescence; in the data active means inhibition above about 22%;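 further: 0% = DMSO vehicle and 100% = positive control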
* marks the source's active call; other numbers are inactive results; / = no result given. Hits are enriched below; roughly 3.8% of the tested compounds scored in any of these assays.

SMILES	Exocytosis inh	T cell HTS	B2AR ag	V-ATPase pH	MPTP inh	rCAG RNA binder	MPTP counter
CCN(C(=S)Nc1ccc(Oc2ccccc2)cc1)c1ccccc1	-0.5	562.9	-4.0	-2.9	91.0*	4.8	97.5*
Cc1ccc(NC(=O)c2ccc(Cl)c(N3C(=O)C=CC3=O)c2)cc1	39.7	242.7	24.7	-0.4	84.3*	16.8	86.1*
CS(=O)(=O)c1ccc(-n2nnc3ccccc32)c([N+](=O)[O-])c1	-1.2	201.6	-2.7	-1.4	-1.3	9.6	/
COc1ccc(N=C2NC(=O)/C(=C/c3ccco3)S2)cc1	4.1	215.7	1.9	2.1	0.5	31.4	/
C#CCNC(=O)C[C@@H]1C(=O)N(CCc2ccc(Cl)cc2)C2=CCCCC[C@]21C(=O)OC	/	/	/	/	/	4.2	/
O=C(/C(=C/c1ccc(Cl)cc1)c1nc2ccccc2[nH]1)c1ccccc1	54.0	311.6	39.5	5.1	91.2*	10.4	87.3*
O=C1S/C(=C\c2ccc(O)c([N+](=O)[O-])c2)C(=O)N1Cc1cccc([N+](=O)[O-])c1	12.5	237.5	8.1	-2.4	99.8*	7.7	61.0*
CN(Cc1ccccc1)C(=O)OCc1cn(Cc2ccccc2Cl)nn1	/	/	/	/	/	-1.2	/
O=S(=O)(Nc1nc(-c2sccc2Cl)cs1)c1cc(Cl)ccc1Cl	11.4	329.5	23.4	-3.4	77.6*	/	50.8*
COC(=O)[C@]12C[C@H](CC(=O)NCCCCc3ccccc3)C(=O)N(Cc3ccc(Cl)cc3Cl)C1=C[C@H](C(C)(C)C)O[C@@H]2C	/	/	/	/	/	2.8	/
COc1ccc(Nc2nc(N3CCCC3)c3ccccc3n2)cc1	1.4	449.9	18.5	-2.0	102.8*	19.0	100.5*
CCCCCOc1ccc(Br)cc1CSC(=N)N	47.1	/	10.6	-1.9	68.2*	10.2	105.3*
COC(=O)C(NC(=O)c1ccc(F)cc1)(Nc1ncc(S(=O)(=O)c2ccc([N+](=O)[O-])cc2)s1)C(F)(F)F (configuration not stated)	-0.2	85.7	5.0	-5.2	89.9*	8.9	87.7*
Cc1cnc(NC(=O)c2nn(C)cc2[N+](=O)[O-])s1	1.0	/	1.3	-1.1	-1.5	3.0	/
CCN=C1NC(c2ccc(Cl)cc2)C(C(=O)OC)=C(C)N1Cc1cccc(C(F)(F)F)c1 (configuration not stated)	/	/	/	/	/	6.4	/
CCCCCCCCN1C(=O)[C@@H](CC(=O)NCc2ccc(C)o2)C[C@@]2(C(=O)OC)C1=C[C@H](COCc1ccccc1)O[C@@H]2C	/	/	/	/	/	7.3	/
O=C(CCCN1C(=O)/C(=C\c2cccs2)SC1=S)Nc1cc([N+](=O)[O-])ccc1O	0.1	442.1	0.1	2.5	73.6*	5.0	63.5*
COc1ccccc1C(=O)NC1CCCCN(Cc2cccc(C(F)(F)F)c2)C1=O (configuration not stated)	/	/	/	/	/	-2.3	/
CC(/C=N/NC(=O)CSc1nc(C)cc(C)n1)=C\c1ccccc1	-1.2	360.6	4.7	3.4	50.5*	-4.3	52.6*
O=C(Nc1ccc(Cl)c(Cl)c1)Nc1cc(S(=O)(=O)N2CCOCC2)ccc1N1CCCC1	1.9	329.5	4.3	1.2	93.5*	13.9	68.0*
CC1CC2(NC(=O)NC2=O)C(C)CN1C (configuration not stated)	0.2	324.1	-0.2	-3.0	0.4	3.4	/
N#C/C(=C(/O)C(Cl)(Cl)Cl)c1nc2ccccc2[nH]1	10.1	252.0	3.8	-3.7	75.5*	0.4	81.3*
COC(=O)CSc1nnc(CNc2nc(-c3ccccc3)cs2)n1C	-7.2	248.3	-1.1	-4.1	1.1	1.2	/
COc1ccc(Nc2nc(S(=O)(=O)c3ccc(C)cc3)c(Cl)s2)cc1	-1.5	147.9	5.9	2.5	59.0*	8.8	76.1*
COc1cccc(CNC(=O)[C@H]2CCCN2C(=O)[C@H]2CCCN2C(=O)c2ccc(C)c(C)c2)c1	/	/	/	/	/	-0.2	/
Cc1cc(C(=O)CSc2nc3ccccc3c(=O)[nH]2)c(C)n1CC1CCCO1 (configuration not stated)	2.5	68.0	0.4	0.6	80.8*	0.3	75.3*
O=C(CC1C=CCC1)OCCN1CCN(C2CN(Cc3cn(Cc4ccccc4Cl)nn3)S(=O)(=O)C2)CC1 (configuration not stated)	/	/	/	/	/	-2.1	/
Cc1cc(N/N=C/c2cccc(Cl)c2)nc(NCc2ccccc2)n1	2.0	104.4	9.7	0.0	20.0	2.6	/
Cc1nc2ccccc2n1Cc1ccc(Br)cc1	-2.5	328.3	10.7	-0.6	92.8*	-5.5	96.1*
